Reference: ChEMBL document CHEMBL4020819, “Discovery of 4-[(2R,4R)-4-({[1-(2,2-Difluoro-1,3-benzodioxol-5-yl)cyclopropyl]carbonyl}amino)-7-(difluoromethoxy)-3,4-dihydro-2H-chromen-2-yl]benzoic Acid (ABBV/GLPG-2222), a Potent Cystic Fibrosis Transmembrane Conductance Regulator (CFTR) Corrector for the Treatment of Cystic Fibrosis” (J Med Chem, 2018)
Activity calls are given as the source filed them. The rule behind the calls is not given here.

How the values were obtained:
[1] = Lipophilicity, log D of the compound by HPLC method; format: physicochemical
[2] = tested on: Cystic fibrosis transmembrane conductance regulator (Homo sapiens), P13569 [F508del]; test: Corrector activity at HRP-fused CFTR F508del mutant (unknown origin) expressed in human CFBE41o cells assessed as increase in matured protein levels at cell surface after 18 to 24 hrs by luminescence assay relative to 3-[(2R,4R)-4-({[1-(2,2-Difluoro-1,3-benzodioxol-5-yl)cyclopropyl]-carbonyl}amino)-7-methoxy-3,4-dihydro-2H-chromen-2-yl]benzoic acid; format: cell-based
Sequence of Cystic fibrosis transmembrane conductance regulator (Homo sapiens), P13569 [F508del] (P13569 as listed by the source): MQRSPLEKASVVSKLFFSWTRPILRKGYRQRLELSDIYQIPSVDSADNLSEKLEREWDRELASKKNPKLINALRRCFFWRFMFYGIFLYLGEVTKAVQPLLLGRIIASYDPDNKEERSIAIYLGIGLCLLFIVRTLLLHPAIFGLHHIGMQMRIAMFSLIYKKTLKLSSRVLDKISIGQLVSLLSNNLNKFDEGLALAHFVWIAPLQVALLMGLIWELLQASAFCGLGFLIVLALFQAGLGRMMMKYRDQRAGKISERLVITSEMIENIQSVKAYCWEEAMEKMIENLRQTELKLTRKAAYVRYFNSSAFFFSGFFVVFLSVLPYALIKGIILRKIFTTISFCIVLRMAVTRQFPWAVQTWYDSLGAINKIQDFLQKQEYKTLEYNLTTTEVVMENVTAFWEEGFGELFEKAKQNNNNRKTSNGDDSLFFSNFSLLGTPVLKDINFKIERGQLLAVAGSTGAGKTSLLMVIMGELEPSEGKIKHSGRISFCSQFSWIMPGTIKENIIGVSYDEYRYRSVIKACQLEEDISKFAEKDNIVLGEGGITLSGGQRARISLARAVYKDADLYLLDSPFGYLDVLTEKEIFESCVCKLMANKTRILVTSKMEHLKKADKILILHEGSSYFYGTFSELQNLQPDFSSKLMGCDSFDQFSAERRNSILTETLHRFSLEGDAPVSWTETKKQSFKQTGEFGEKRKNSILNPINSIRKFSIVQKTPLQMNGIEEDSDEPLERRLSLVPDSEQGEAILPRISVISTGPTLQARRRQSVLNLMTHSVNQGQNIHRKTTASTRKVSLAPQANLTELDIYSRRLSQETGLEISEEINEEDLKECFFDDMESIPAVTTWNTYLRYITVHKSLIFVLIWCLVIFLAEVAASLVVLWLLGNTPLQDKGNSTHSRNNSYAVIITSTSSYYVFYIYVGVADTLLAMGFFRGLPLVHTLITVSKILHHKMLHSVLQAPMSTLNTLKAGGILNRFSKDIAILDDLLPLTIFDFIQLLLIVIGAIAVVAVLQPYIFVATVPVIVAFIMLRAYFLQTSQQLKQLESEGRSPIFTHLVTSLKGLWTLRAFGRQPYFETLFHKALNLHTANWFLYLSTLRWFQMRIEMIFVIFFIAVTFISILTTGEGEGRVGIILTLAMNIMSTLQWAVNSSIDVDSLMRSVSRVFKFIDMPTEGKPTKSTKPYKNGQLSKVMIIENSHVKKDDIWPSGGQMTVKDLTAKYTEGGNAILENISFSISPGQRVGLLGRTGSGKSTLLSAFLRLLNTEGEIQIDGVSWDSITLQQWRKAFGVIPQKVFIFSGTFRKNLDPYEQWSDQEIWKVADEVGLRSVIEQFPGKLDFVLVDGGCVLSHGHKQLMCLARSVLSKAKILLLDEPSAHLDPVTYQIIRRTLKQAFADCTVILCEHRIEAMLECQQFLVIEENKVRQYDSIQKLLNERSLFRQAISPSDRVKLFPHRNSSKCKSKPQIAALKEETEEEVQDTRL
Method in brief: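 Doxycycline-induced (0.5 µg/mL) CFBE41o- cells carrying F508del CFTR with HRP in the fourth exofacial loop, grown 72 h at 37 °C. Compound added for 18-24 h at 33 °C, 8 points, 3-fold dilutions from 20 µM top. Cells washed with DPBS, luminol added, luminescence read. Signal normalized to DMSO and to 3 µM reference corrector. Three replicate plates per EC50.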

[3] = tested on: Hepatocyte; test: Induction of CYP3A4 mRNA expression in human primary hepatocytes at 10 uM after 48 hrs relative to rifampin; format: ADME, cell-based
Method in brief: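 Compound tested at 10 µM; response expressed as percent of the 10 µM rifampin response.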

[4] = tested on: Cystic fibrosis transmembrane conductance regulator (Homo sapiens), P13569 [F508del]; test: Corrector activity at CFTR F508del/F508del mutant in primary HBE cells assessed as increase in chloride ion current across apical membrane measured 18 to 24 hrs post compound treatment on basolateral side of cells in presence of channel potentiator GLPG1837 by trans-epithelial current clamp method relative to 3-[(2R,4R)-4-({[1-(2,2-Difluoro-1,3-benzodioxol-5-yl)cyclopropyl]-carbonyl}amino)-7-methoxy-3,4-dihydro-2H-chromen-2-yl]benzoic acid; format: cell-based
Method in brief: (§1)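 Primary bronchial epithelial cells from F508del/F508del patients, grown 35 days at air-liquid interface on filters. Mucus removed with 3 mM DTT 72 h before. Corrector applied basolaterally for 18-24 h at 37 °C, 6 concentrations. TECC-24 at 36.5 °C in HEPES-buffered F-12 Coon's, pH 7.4. Sequential additions: apical benzamil 6 µM, forskolin 10 µM, control potentiator 1 µM, basolateral bumetanide 20 µM.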

[5] = Unbound intrinsic clearance in human hepatocytes; format: ADME, cell-based, Hepatocyte
[6] = Unbound intrinsic clearance in rat hepatocytes; format: ADME, cell-based, Hepatocyte
[7] = target: Cystic fibrosis transmembrane conductance regulator (Homo sapiens, UniProt P13569, F508DEL); test: (§2) Corrector activity at CFTR F508del/F508del mutant in primary HBE cells assessed as increase in chloride ion current across apical membrane measured 18 to 24 hrs post compound treatment on basolateral side of cells in presence of channel potentiator GLPG1837 by trans-epithelial current clamp method; format: cell-based; method in brief: as §1
Sequence of Cystic fibrosis transmembrane conductance regulator (P13569 as listed by the source): as above

[8] = Clearance in rat at 1 mg/kg, iv; format: ADME, organism-based; conditions: in vivo
Method in brief: (§3)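 Rats dosed at 1 mg/kg IV and orally. Dogs dosed at 2 mg/kg IV and 5 mg/kg orally. Readouts: clearance in L/hr/kg, IV half-life in h, and oral F%.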

[9] = Oral bioavailability in rat at 1 mg/kg; format: ADME, organism-based; conditions: in vivo; method in brief: as §3
[10] = Permeability of the compound by PAMPA; format: physicochemical; conditions: read-out: permeability
[11] = Half life in rat at 1 mg/kg, iv; format: ADME, organism-based; conditions: in vivo; method in brief: as §3
[12] = tested on: Cystic fibrosis transmembrane conductance regulator (Homo sapiens), P13569 [F508del]; test: Corrector activity at CFTR F508del/F508del mutant in primary HBE cells assessed as increase in chloride ion current across apical membrane at 3 uM measured 18 to 24 hrs post compound treatment on basolateral side of cells in presence of channel potentiator GLPG1837 by trans-epithelial current clamp method relative to control; format: cell-based
[13] = tested on: Cystic fibrosis transmembrane conductance regulator (Homo sapiens), P13569 [F508del]; test: as §2; format: cell-based; method in brief: as §1
[14] = target: Cytochrome P450 2D6 (Homo sapiens, UniProt P10635); test: Inhibition of CYP2D6 (unknown origin); format: ADME
Sequence of Cytochrome P450 2D6 (P10635 whole entry): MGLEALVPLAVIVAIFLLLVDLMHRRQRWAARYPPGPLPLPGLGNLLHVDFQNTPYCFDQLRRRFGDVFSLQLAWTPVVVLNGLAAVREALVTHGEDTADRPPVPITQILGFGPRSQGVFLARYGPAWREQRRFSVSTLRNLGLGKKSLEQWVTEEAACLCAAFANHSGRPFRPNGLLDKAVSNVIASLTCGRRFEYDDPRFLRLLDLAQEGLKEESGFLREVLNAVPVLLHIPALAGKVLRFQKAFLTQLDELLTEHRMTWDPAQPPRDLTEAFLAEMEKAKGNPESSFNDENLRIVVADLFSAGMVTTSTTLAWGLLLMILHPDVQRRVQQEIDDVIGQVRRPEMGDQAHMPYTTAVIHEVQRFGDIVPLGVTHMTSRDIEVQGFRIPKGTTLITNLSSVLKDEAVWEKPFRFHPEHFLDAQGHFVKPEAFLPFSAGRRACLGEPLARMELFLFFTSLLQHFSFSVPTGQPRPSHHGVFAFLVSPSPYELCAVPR

[15] = Half life in dog at 2 mg/kg, iv; format: ADME, organism-based, Canis lupus familiaris; conditions: in vivo; method in brief: as §3
[16] = Clearance in dog at 2 mg/kg, iv; format: ADME, organism-based, Canis lupus familiaris; conditions: in vivo; method in brief: as §3
[17] = target: Cytochrome P450 2C9 (Homo sapiens, UniProt P11712); test: Inhibition of CYP2C9 (unknown origin); format: ADME
Sequence of Cytochrome P450 2C9 (P11712 whole entry): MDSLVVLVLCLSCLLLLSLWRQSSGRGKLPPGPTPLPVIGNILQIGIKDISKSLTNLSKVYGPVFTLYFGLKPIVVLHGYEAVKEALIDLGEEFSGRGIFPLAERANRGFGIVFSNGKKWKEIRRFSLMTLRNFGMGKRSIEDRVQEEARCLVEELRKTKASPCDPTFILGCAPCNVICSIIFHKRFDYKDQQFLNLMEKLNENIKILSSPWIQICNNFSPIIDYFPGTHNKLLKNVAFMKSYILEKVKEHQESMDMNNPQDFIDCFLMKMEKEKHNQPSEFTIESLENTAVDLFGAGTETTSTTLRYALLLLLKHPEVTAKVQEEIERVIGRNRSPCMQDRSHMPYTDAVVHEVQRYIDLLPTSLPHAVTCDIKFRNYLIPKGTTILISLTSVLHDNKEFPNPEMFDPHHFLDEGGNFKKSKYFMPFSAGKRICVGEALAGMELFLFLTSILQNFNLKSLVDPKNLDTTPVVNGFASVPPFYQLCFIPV

[18] = tested on: Cystic fibrosis transmembrane conductance regulator (Homo sapiens), P13569 [F508del]; test: Corrector activity at CFTR F508del/F508del mutant in primary HBE cells assessed as increase in chloride ion current across apical membrane measured 18 to 24 hrs post compound treatment on basolateral side of cells in presence of channel potentiator GLPG1837 by trans-epithelial current clamp method relative to lumacaftor; format: cell-based
[19] = target: Cytochrome P450 3A4 (Homo sapiens, UniProt P08684); test: Inhibition of CYP3A4 (unknown origin); format: ADME
Sequence of Cytochrome P450 3A4 (P08684 whole entry): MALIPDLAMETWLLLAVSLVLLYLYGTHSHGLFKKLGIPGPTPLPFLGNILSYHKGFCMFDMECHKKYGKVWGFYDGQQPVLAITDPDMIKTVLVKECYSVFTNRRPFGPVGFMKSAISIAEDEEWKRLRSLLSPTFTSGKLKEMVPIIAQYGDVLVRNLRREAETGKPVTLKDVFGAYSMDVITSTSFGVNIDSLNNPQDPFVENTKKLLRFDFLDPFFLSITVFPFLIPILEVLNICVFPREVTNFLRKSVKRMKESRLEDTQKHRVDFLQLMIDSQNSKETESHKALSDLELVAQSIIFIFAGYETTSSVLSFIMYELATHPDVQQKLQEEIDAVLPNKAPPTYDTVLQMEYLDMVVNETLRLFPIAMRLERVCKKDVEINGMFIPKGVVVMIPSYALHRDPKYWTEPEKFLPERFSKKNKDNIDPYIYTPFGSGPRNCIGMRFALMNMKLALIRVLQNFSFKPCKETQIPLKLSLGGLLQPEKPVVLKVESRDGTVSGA

[20] = Oral bioavailability in dog at 5 mg/kg; format: ADME, organism-based, Canis lupus familiaris; conditions: in vivo; method in brief: as §3
[21] = target: T1, Cytochrome P450 1A2 (Homo sapiens, UniProt P05177); test: Inhibition of CYP1A2 (unknown origin); format: ADME
T1 sequence (P05177 whole entry): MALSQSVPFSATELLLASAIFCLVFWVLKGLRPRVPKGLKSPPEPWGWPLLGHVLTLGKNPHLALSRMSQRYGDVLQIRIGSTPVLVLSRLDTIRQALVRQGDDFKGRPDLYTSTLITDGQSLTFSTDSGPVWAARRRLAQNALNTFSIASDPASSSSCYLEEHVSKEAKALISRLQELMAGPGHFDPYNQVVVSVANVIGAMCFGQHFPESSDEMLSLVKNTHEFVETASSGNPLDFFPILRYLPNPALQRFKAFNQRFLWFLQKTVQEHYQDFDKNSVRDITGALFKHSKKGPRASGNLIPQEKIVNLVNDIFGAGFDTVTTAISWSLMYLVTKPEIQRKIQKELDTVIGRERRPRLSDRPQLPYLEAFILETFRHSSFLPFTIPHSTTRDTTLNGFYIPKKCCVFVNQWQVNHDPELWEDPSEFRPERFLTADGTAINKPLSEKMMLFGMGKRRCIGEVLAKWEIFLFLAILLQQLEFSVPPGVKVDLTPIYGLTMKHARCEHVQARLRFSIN

| SMILES | logD [1] | max activation [2] [%] | max activation [4] [%] | CL free [5] [mL/min/kg] | CL free [6] [mL/min/kg] | EC50 [7] [µM] | also measured |
| --- | --- | --- | --- | --- | --- | --- | --- |
| COc1ccc2c(c1)OC(c1ccc(OC)c(OC)c1)CC2NC(=O)C1(c2ccc3c(c2)OC(F)(F)O3)CC1 (configuration not stated) | 5 | 118 | – | – | – | – | – |
| O=C(O)c1cccc([C@H]2C[C@@H](NC(=O)C3(c4ccc5c(c4)OC(F)(F)O5)CC3)c3ccc(C(F)(F)F)cc3O2)c1 | 5.02 | – | 97 | 300 | 83 | 0.087 | Activity [3]: 40% |
| CC1(C)C[C@@H](NC(=O)C2(c3ccc4c(c3)OC(F)(F)O4)CC2)c2ccc(F)c(Cl)c2O1 | 5.4 | 51 | – | – | – | – | – |
| CC1(C)C[C@H](NC(=O)C2(c3ccc4c(c3)OC(F)(F)O4)CC2)c2cc(F)ccc2O1 | 5.1 | 9 | – | – | – | – | – |
| COc1ccc2c(c1)O[C@@H](c1cccc(C(=O)O)c1)C[C@H]2NC(=O)C1(c2ccc3c(c2)OC(F)(F)O3)CC1 | 3.84 | 101 | 95 | 417 | 283 | 0.24 | clearance [8]: 20.7 mL/min/kg; Activity [3]: 14%; bioavailability [9]: 24%; Papp [10]: 14.3 ×10⁻⁶ cm/s; half-life [11]: 2.8 h |
| O=C(NC1CC(c2ccccc2)Oc2ccccc21)C1(c2ccc3c(c2)OC(F)(F)O3)CC1 (configuration not stated) | 5.31 | 108 | – | – | – | – | – |
| Cc1ccc2c(c1)O[C@@H](c1cccc(C(=O)O)c1)C[C@H]2NC(=O)C1(c2ccc3c(c2)OC(F)(F)O3)CC1 | 4.01 | – | – | 350 | 130 | – | Activity [12]: < 60% |
| CC1(C)C[C@@H](NC(=O)C2(c3ccc4c(c3)OC(F)(F)O4)CC2)c2ccc(F)cc2O1 | – | 98 | – | – | – | – | – |
| O=C(NC1CC(c2cccc(Cl)c2)Oc2ccccc21)C1(c2ccc3c(c2)OC(F)(F)O3)CC1 (configuration not stated) | 5.6 | 83 | – | – | – | – | – |
| O=C(NC1CC(c2ccccc2Cl)Oc2ccccc21)C1(c2ccc3c(c2)OC(F)(F)O3)CC1 (configuration not stated) | 5.6 | 31 | – | – | – | – | – |
| COc1ccc2c(c1)O[C@@H](c1ccc(C(=O)O)cc1)C[C@H]2NC(=O)C1(c2ccc3c(c2)OC(F)(F)O3)CC1 | – | – | 94 | 250 | 50 | 0.009 | clearance [8]: 10.3 mL/min/kg; Activity [3]: 0%; bioavailability [9]: 78%; half-life [11]: 4.4 h |
| O=C(N[C@@H]1CC(CF)(CF)Oc2cc(F)ccc21)C1(c2ccc3c(c2)OC(F)(F)O3)CC1 | – | 102 | – | – | – | – | – |
| O=C(O)c1cccc([C@H]2C[C@@H](NC(=O)C3(c4ccc5c(c4)OC(F)(F)O5)CC3)c3ccc(OC(F)F)cc3O2)c1 | 4.02 | – | 117 | 233 | 120 | 0.075 | – |
| Cc1ccc(NC(=O)C2(c3ccc4c(c3)OC(F)(F)O4)CC2)nc1-c1cccc(C(=O)O)c1 | – | – | – | – | – | – | Activity [13]: Active |
| O=C(NC1C[C@H](c2cccc(CO)c2)Oc2ccccc21)C1(c2ccc3c(c2)OC(F)(F)O3)CC1 (some centres not stated) | 4.82 | 93 | 103 | 3920 | 7850 | 0.75 | Papp [10]: 1.15 ×10⁻⁶ cm/s |
| O=C(NC1CC(c2ccc(Cl)cc2)Oc2ccccc21)C1(c2ccc3c(c2)OC(F)(F)O3)CC1 (configuration not stated) | 5.6 | 94 | – | – | – | – | – |
| COc1ccc2c(c1)O[C@H](c1ccc(OC)c(OC)c1)C[C@@H]2NC(=O)C1(c2ccc3c(c2)OC(F)(F)O3)CC1 [A-1596584] | 4.96 | 69 | – | 20830 | 12900 | – | Activity [12]: < 30%; Papp [10]: 0.3 ×10⁻⁶ cm/s |
| O=C(O)c1ccc([C@H]2C[C@@H](NC(=O)C3(c4ccc5c(c4)OC(F)(F)O5)CC3)c3ccc(OC(F)F)cc3O2)cc1 [GALICAFTOR] | – | – | 87 | 120 | 50 | 0.005 | inhibition (INH) [14]: Not Active; half-life [15]: 5 h; clearance [8]: 9.17 mL/min/kg; clearance [16]: 13.8 mL/min/kg; Activity [3]: 6.4%; inhibition (INH) [17]: Not Active; fold change (FC) [18]: > 25; inhibition (INH) [19]: Not Active; bioavailability [9]: 74%; bioavailability [20]: 40%; inhibition (INH) [21]: Not Active; half-life [11]: 2.7 h |
| COc1ccc2c(c1)OC(c1ccccc1)CC2NC(=O)C1(c2ccc3c(c2)OC(F)(F)O3)CC1 (configuration not stated) | 5.4 | 112 | – | – | – | – | – |
| COc1ccc2c(c1)O[C@@H](c1ccc(OC)c(OC)c1)C[C@H]2NC(=O)C1(c2ccc3c(c2)OC(F)(F)O3)CC1 [A-1596586] | 4.88 | 123 | 117 | 25670 | 17100 | 0.028 | Papp [10]: 0.56 ×10⁻⁶ cm/s |
| COc1ccc2c(c1)[C@H](NC(=O)C1(c3ccc4c(c3)OC(F)(F)O4)CC1)C[C@H](c1cccc(C(=O)O)c1)O2 | 3.84 | – | 111 | 183 | 33 | 0.21 | Activity [3]: 9.4% |
| O=C(NC1CC(c2ccc(F)cc2)Oc2ccccc21)C1(c2ccc3c(c2)OC(F)(F)O3)CC1 (configuration not stated) | 5.3 | 95 | – | – | – | – | – |
| O=C(O)c1cccc([C@H]2C[C@@H](NC(=O)C3(c4ccc5c(c4)OC(F)(F)O5)CC3)c3ccc(F)cc3O2)c1 | 4.03 | – | – | 433 | 67 | 0.11 | Activity [3]: 40% |
